# Legend:
# [1] = target: T1, Tyrosine-protein kinase JAK2 (Homo sapiens, UniProt O60674); experiment: Inhibition of N-terminal His-tagged human JAK2 catalytic domain (826 to 1132 resiudes) expressed in baculovirus expression system at 100 nM using FAM-labeled peptide as substrate preincubated for 10 mins followed by substrate addition measured after 1 hr in presence of ATP by mobility shift assay relative to control
# Procedure, shortened: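 Single-concentration (100 nM) percent inhibition in the mobility-shift JAK2 assay. Enzyme was preincubated with compound for 10 min at room temperature in HEPES pH 7.5/Brij-35 buffer. FAM-peptide and ATP were then added and the reaction run for 1 h at 28 °C before EDTA stop. Inhibition = (max−conversion)/(max−min)×100. Each compound was tested at least twice and the values averaged.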
# HEL = experiment: Antiproliferative activity against human HEL cells assessed as growth inhibition after 72 hrs by CCK-8 assay; type: functional
# Procedure, shortened: (§1)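 CCK-8 viability readout. Cells were cultured in RPMI 1640 with 10% FBS and 1% penicillin/streptomycin and seeded at 3000 (HEL), 5000 (MV4-11) or 3000 (HL60) cells/well. Increasing compound concentrations were applied for 72 h, then CCK-8 was added for a further 3 h and absorbance read at 450 nm. Inhibition = (1−A_sample/A_control)×100, normalized to DMSO controls. Value is the mean of three independent measurements, obtained by curve fitting.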
# [2] = target: Receptor-type tyrosine-protein kinase FLT3 (Homo sapiens) (UniProt P36888); details: at 100 nM
# MV4-11 = experiment: Antiproliferative activity against human MV4-11 cells assessed as growth inhibition after 72 hrs by CCK-8 assay; type: functional; details: MV4-11, 72 h; procedure, shortened: as §1
# HL-60 = experiment: Antiproliferative activity against human HL60 cells assessed as growth inhibition after 72 hrs by CCK-8 assay; type: functional; details: HL-60, 72 h; procedure, shortened: as §1
# [3] = target: T1, Tyrosine-protein kinase JAK2; experiment: Inhibition of N-terminal His-tagged human JAK2 catalytic domain (826 to 1132 resiudes) expressed in baculovirus expression system using FAM-labeled peptide as substrate preincubated for 10 mins followed by substrate addition measured after 1 hr in presence of ATP by mobility shift assay
# Procedure, shortened: (§2)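 Caliper mobility-shift assay with recombinant kinase in 50 mM HEPES pH 7.5, 0.0015% Brij-35. Compound was diluted from DMSO and preincubated with enzyme for 10 min at room temperature. FAM-labeled peptide plus ATP was then added and the reaction run for 1 h at 28 °C. It was stopped with an EDTA (50 mM) buffer. Conversion gave percent inhibition relative to max/min controls, and IC50 came from a four-parameter Hill fit. Duplicate wells were used.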
# [4] = target: T2, Receptor-type tyrosine-protein kinase FLT3 (Homo sapiens, UniProt P36888); experiment: Inhibition of N-terminal GST-tagged human FLT3 cytoplasmic domain (564 to 993 residues) expressed in baculovirus expression system musing FAM-labeled peptide as substrate preincubated for 10 mins followed by substrate addition measured after 1 hr in presence of ATP by mobility shift assay; procedure, shortened: as §2
# T2 sequence (P36888 whole entry): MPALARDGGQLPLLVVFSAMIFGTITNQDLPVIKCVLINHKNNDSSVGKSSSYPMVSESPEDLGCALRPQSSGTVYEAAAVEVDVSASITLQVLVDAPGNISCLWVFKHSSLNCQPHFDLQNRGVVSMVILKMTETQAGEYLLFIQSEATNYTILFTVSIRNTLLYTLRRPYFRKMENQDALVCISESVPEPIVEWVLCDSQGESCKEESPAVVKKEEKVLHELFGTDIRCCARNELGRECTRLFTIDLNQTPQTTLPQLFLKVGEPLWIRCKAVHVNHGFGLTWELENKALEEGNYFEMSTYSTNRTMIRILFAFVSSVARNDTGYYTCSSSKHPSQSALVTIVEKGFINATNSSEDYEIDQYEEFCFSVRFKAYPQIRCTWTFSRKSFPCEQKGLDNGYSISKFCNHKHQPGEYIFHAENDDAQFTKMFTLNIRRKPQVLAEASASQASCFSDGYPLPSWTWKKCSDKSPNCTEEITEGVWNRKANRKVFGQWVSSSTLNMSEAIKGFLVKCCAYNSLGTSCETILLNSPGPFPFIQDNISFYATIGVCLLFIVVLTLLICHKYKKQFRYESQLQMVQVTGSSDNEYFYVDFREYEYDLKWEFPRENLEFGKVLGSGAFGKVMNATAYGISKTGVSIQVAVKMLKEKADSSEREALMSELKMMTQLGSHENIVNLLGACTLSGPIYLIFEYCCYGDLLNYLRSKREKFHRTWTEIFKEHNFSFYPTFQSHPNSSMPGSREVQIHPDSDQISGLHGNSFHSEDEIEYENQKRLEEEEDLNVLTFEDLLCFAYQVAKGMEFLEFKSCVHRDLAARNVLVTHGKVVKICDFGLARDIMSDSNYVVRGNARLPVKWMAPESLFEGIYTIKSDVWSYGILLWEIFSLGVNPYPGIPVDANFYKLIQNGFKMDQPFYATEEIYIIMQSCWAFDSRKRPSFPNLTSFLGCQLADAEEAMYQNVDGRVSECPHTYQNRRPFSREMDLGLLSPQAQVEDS
# T1 sequence (O60674 whole entry, the tested form may be a part): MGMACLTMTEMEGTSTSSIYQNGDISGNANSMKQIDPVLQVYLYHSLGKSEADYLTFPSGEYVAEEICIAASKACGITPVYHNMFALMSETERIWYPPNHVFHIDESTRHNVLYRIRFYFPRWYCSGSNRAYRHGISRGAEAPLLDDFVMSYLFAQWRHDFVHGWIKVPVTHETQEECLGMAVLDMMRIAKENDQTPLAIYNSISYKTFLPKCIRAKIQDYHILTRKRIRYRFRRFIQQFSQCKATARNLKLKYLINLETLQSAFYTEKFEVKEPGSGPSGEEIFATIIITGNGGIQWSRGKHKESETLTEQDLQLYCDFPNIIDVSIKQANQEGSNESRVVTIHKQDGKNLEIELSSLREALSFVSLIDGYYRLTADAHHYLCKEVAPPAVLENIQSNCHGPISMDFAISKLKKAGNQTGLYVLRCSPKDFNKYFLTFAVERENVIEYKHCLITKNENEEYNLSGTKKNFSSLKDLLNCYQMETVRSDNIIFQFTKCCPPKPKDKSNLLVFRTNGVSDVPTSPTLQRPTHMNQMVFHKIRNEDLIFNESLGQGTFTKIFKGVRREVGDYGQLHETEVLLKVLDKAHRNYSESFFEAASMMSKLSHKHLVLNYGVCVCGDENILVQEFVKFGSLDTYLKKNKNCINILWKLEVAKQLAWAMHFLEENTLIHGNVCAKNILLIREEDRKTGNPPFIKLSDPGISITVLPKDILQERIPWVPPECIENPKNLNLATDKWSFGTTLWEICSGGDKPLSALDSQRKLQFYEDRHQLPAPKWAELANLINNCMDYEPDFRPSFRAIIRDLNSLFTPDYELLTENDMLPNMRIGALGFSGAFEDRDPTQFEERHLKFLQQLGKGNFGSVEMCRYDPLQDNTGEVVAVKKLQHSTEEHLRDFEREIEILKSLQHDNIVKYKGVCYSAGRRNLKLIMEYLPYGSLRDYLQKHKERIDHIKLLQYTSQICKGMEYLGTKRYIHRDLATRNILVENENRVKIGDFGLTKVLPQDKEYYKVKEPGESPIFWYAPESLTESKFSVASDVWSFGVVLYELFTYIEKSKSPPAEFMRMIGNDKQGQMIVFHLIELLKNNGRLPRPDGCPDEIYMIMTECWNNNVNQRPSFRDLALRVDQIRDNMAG
inhibition [1] [%],inhibition [2] [%],GI50 (MV4-11) [µM],GI50 (HL-60) [µM],IC50 [3] [µM],IC50 [4] [µM],Structure (SMILES),GI50 (HEL) [µM]
53,74,,,,,NC(=O)c1ccc(NC(=O)N2CCN(c3ccnc(Nc4ccc(OCCN5CCCC5)cc4)n3)CC2)cc1,> 50
80.8,87.5,32,46.4,0.0138,0.012,CC(=O)c1ccc(NC(=O)N2CCN(c3ccnc(Nc4ccc(N5CCN(C)CC5)cc4)n3)CC2)cc1,14.1
40.6,33.1,,,,,COC(=O)CNC(=O)c1ccc(NC(=O)N2CCN(c3ccnc(Nc4ccc(N5CCOCC5)cc4)n3)CC2)cc1,
54.8,27.8,,,,,O=C(Nc1ccc(F)cc1)N1CCN(c2ccnc(Nc3ccc(N4CCOCC4)cc3)n2)CC1,
53,54,,,,,CC(=O)c1ccc(NC(=O)N2CCN(c3ccnc(Nc4ccc(N5CCC(C)CC5)cc4)n3)CC2)cc1,26.4
45,69,,,,,CC(=O)c1ccc(NC(=O)N2CCN(c3ccnc(Nc4ccc(OCCN5CCCC5)cc4)n3)CC2)cc1,30.3
35.2,36.5,,,,,O=C(Nc1cccc(C(F)(F)F)c1)N1CCN(c2ccnc(Nc3ccc(N4CCOCC4)cc3)n2)CC1,
64.4,62.8,,,,,COC(=O)c1ccc(NC(=O)N2CCN(c3ccnc(Nc4ccc(N5CCOCC5)cc4)n3)CC2)cc1,
18.9,13.8,,,,,CC(=O)c1ccccc1NC(=O)N1CCN(c2ccnc(Nc3ccc(N4CCOCC4)cc3)n2)CC1,
53.7,27.8,,,,,O=C(Nc1ccccc1)N1CCN(c2ccnc(Nc3ccc(N4CCOCC4)cc3)n2)CC1,
35.2,36.5,,,,,O=C(Nc1ccc(C(F)(F)F)cc1)N1CCN(c2ccnc(Nc3ccc(N4CCOCC4)cc3)n2)CC1,
86.3,81.1,> 50,> 50,0.011,0.021,NC(=O)c1ccc(NC(=O)N2CCN(c3ccnc(Nc4ccc(N5CCOCC5)cc4)n3)CC2)cc1,> 50
86,79.7,> 50,> 50,0.0093,0.03,NS(=O)(=O)c1ccc(NC(=O)N2CCN(c3ccnc(Nc4ccc(N5CCOCC5)cc4)n3)CC2)cc1,> 50
75.8,53.9,,,,,CS(=O)(=O)c1ccc(NC(=O)N2CCN(c3ccnc(Nc4ccc(N5CCOCC5)cc4)n3)CC2)cc1,
8.1,15.9,,,,,N#Cc1cccc(NC(=O)N2CCN(c3ccnc(Nc4ccc(N5CCOCC5)cc4)n3)CC2)c1,
60.7,83.2,11,29.4,0.065,0.013,CC(=O)c1ccc(NC(=O)N2CCN(c3ccnc(Nc4ccc(OCCCN5CCCC5)cc4)n3)CC2)cc1,3.3
59,82,,,,,NS(=O)(=O)c1ccc(NC(=O)N2CCN(c3ccnc(Nc4ccc(OCCN5CCCC5)cc4)n3)CC2)cc1,> 50
11.1,22.9,,,,,CC(C)Oc1ccc(NC(=O)N2CCN(c3ccnc(Nc4ccc(N5CCOCC5)cc4)n3)CC2)cc1,

inhibition [1] [%],inhibition [2] [%],GI50 (MV4-11) [µM],GI50 (HL-60) [µM],IC50 [3] [µM],IC50 [4] [µM],Structure (SMILES),GI50 (HEL) [µM]
92,,1.6,1.4,,,C1=N/C2=N/c3ccc(OCCN4CCCC4)c(c3)COC/C=C/COCc3cccc(c3)C(=C1)N2 [PACRITINIB],1.1
20,17.2,,,,,O=C(Nc1ccc(C(=O)N2CCOCC2)cc1)N1CCN(c2ccnc(Nc3ccc(N4CCOCC4)cc3)n2)CC1,
76,86,,,,,CN1CCN(c2ccc(Nc3nccc(N4CCN(C(=O)Nc5ccc(S(N)(=O)=O)cc5)CC4)n3)cc2)CC1,> 50
74,39.8,,,,,NC(=O)c1cccc(NC(=O)N2CCN(c3ccnc(Nc4ccc(N5CCOCC5)cc4)n3)CC2)c1,
68.1,35.8,,,,,CNC(=O)c1ccc(NC(=O)N2CCN(c3ccnc(Nc4ccc(N5CCOCC5)cc4)n3)CC2)cc1,
60.9,70.9,,,,,CC(=O)c1ccc(NC(=O)N2CCN(c3ccnc(Nc4ccc(OCCCN5CCOCC5)cc4)n3)CC2)cc1,10.7
41.2,0,,,,,CCN(CC)c1ccc(NC(=O)N2CCN(c3ccnc(Nc4ccc(N5CCOCC5)cc4)n3)CC2)cc1,
53.3,27.4,,,,,CCc1ccc(NC(=O)N2CCN(c3ccnc(Nc4ccc(N5CCOCC5)cc4)n3)CC2)cc1,
79.3,84.4,,,,,O=C(Nc1ccc([N+](=O)[O-])cc1)N1CCN(c2ccnc(Nc3ccc(N4CCOCC4)cc3)n2)CC1,
48.7,21.7,,,,,COc1ccc(NC(=O)N2CCN(c3ccnc(Nc4ccc(N5CCOCC5)cc4)n3)CC2)cc1,
61.7,70.6,,,,,CC(=O)c1ccc(NC(=O)N2CCN(c3ccnc(Nc4ccc(OCCN5CCOCC5)cc4)n3)CC2)cc1,8.9
94.7,,,,,,N#CCNC(=O)c1ccc(-c2ccnc(Nc3ccc(N4CCOCC4)cc3)n2)cc1,
2,3.3,,,,,CC(=O)c1cccc(NC(=O)N2CCN(c3ccnc(Nc4ccc(N5CCOCC5)cc4)n3)CC2)c1,
78,70.8,,,,,N#Cc1ccc(NC(=O)N2CCN(c3ccnc(Nc4ccc(N5CCOCC5)cc4)n3)CC2)cc1,
73.9,77.6,17.8,> 50,0.0298,0.04,CC(=O)c1ccc(NC(=O)N2CCN(c3ccnc(Nc4ccc(N5CCSCC5)cc4)n3)CC2)cc1,4.7
9.5,12.5,,,,,NC(=O)c1ccccc1NC(=O)N1CCN(c2ccnc(Nc3ccc(N4CCOCC4)cc3)n2)CC1,
21.8,15,,,,,O=C(Nc1ccccc1C(F)(F)F)N1CCN(c2ccnc(Nc3ccc(N4CCOCC4)cc3)n2)CC1,
84,85,,,,,CN1CCN(c2ccc(Nc3nccc(N4CCN(C(=O)Nc5ccc(C(N)=O)cc5)CC4)n3)cc2)CC1,> 50
